Activity calls are given as the source filed them. The calls are words filed in the database; no cut-off is given here.
Key:
[1] = Immunosuppressive activity in anti-CD3/[…] co-stimulated Balb/c mouse lymph node cells assessed as inhibition of cell proliferation after 72 hrs by ELISA; format: functional
Summary of the method: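 Lymph node cells co-stimulated with anti-CD3/anti-CD28. The IC50 is the concentration inhibiting proliferation by 50% relative to control values. Cyclosporin A served as the reference control.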

[2] = Selectivity index, ratio of CC50 for Balb/c mouse lymph node cells to IC50 for anti-CD3/[…] co-stimulated mouse Balb/c mouse lymph node cells; format: functional
Summary of the method: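 The selectivity index is CC50 on unstimulated lymph node cells divided by IC50 for proliferation of anti-CD3/anti-CD28 co-stimulated lymph node cells, both relative to control values.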

[3] = Cytotoxicity against Balb/c mouse lymph node cells after 48 hrs by MTT assay; format: cell-based
Summary of the method: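 Naïve lymph node cells; the CC50 is the concentration giving 50% cell survival. Cyclosporin A served as the reference control.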

[4] = organism: Mus musculus; experiment: Induction of apoptosis in anti-CD-3/[…] co-stimulated Balb/c mouse lymph node cells assessed as caspase 3 cleavage product p17 formation after 24 hrs by Western blot analysis; format: functional
Summary of the method: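 Anti-CD3/anti-CD28 co-stimulated lymph node cells were treated with compound across a dose series. Lysates were probed by Western blot with an anti-cleaved caspase-3 antibody that recognises the p17 cleavage fragment.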

[5] = Induction of apoptosis in anti-CD-3/[…] co-stimulated Balb/c mouse lymph node cells assessed as apoptotic cells at 10 ug/ml after 24 hrs by annexin V/PI staining-based flow cytometric analysis; format: functional
Summary of the method: (§1)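 Lymph node cells isolated from naïve mice were cultured with anti-CD3/anti-CD28 plus compound at 10, 20 or 40 µg/mL for 24 h. Cells were stained with Annexin V-FITC/PI and apoptotic cells were counted by flow cytometry.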

[6] = organism: Mus musculus; experiment: Induction of apoptosis in anti-CD-3/[…] co-stimulated Balb/c mouse lymph node cells assessed as apoptotic cells after 24 hrs by annexin V/PI staining-based flow cytometric analysis; format: functional; summary of the method: as §1
[7] = Induction of apoptosis in anti-CD-3/[…] co-stimulated Balb/c mouse lymph node cells assessed as apoptotic cells at 20 ug/ml after 24 hrs by annexin V/PI staining-based flow cytometric analysis; format: functional; summary of the method: as §1
[8] = Induction of apoptosis in anti-CD-3/[…] co-stimulated Balb/c mouse lymph node cells assessed as apoptotic cells at 40 ug/ml after 24 hrs by annexin V/PI staining-based flow cytometric analysis; format: functional; summary of the method: as §1
[9] = organism: Mus musculus; experiment: Induction of apoptosis in anti-CD-3/[…] co-stimulated Balb/c mouse lymph node cells assessed as PARP cleavage at 10 to 40 ug/ml after 24 hrs by Western blot analysis; format: functional

SMILES | IC50 [1] [µM] | Ratio CC50/IC50 [2] | CC50 at 48 h [3] [µM] | Activity [4] | Activity [5] [%] | Activity [6] | Activity [7] [%] | Activity [8] [%] | Activity [9]
COc1ccc(/C=C/C(=N\O)c2ccc(C)cc2)cc1 | 6.24 | 18.82 | 117 | – | – | – | – | – | –
COc1ccc(C(/C=C/c2ccc(Cl)cc2)=N/O)cc1 | 11.5 | 25.31 | 291 | – | – | – | – | – | –
O/N=C(\C=C\c1ccc(Cl)cc1)c1ccc(Cl)cc1 | 9.15 | 1.54 | 14.1 | – | – | – | – | – | –
O/N=C(\C=C\c1cccs1)c1ccc(Cl)cc1 | 9.59 | 1.23 | 11.8 | – | – | – | – | – | –
O/N=C(\C=C\c1ccc(Cl)cc1)c1ccc(Br)cc1 | 14.7 | 1.68 | 24.7 | – | – | – | – | – | –
COc1ccc(C(=O)/C=C/c2ccc(Br)cc2)cc1 | 25.1 | 3.73 | 93.7 | – | – | – | – | – | –
COc1ccc(C(/C=C/c2ccc(F)cc2)=N/O)cc1 | 11 | 1.23 | 13.5 | – | – | – | – | – | –
O/N=C(\C=C\c1cccs1)c1ccc(Br)cc1 | 11.2 | 1.38 | 15.3 | – | – | – | – | – | –
COc1ccc(/C=C/C(=N\O)c2ccc(Br)cc2)cc1 | < 5 | >4.75 | 23.7 | – | – | – | – | – | –
O/N=C(\C=C\c1ccc(Cl)cc1)c1ccc(F)cc1 | 10.9 | 1.36 | 14.8 | – | – | – | – | – | –
Cc1ccc(C(/C=C/c2ccc(Cl)c(Cl)c2)=N/O)cc1 | 6.34 | 2.32 | 14.7 | – | – | – | – | – | –
COc1ccc(/C=C/C(=N\O)c2ccc(Cl)cc2)cc1 | 5.85 | 4.16 | 24.3 | – | – | – | – | – | –
O/N=C(\C=C\c1ccc(F)cc1)c1ccc(Cl)cc1 | 10.6 | 1.08 | 11.5 | – | – | – | – | – | –
Cc1ccc(C(/C=C/c2ccc(Cl)cc2)=N/O)cc1 | 11.6 | 1.84 | 21.3 | – | – | – | – | – | –
O/N=C(\C=C\c1ccc(Cl)c(Cl)c1)c1ccc(Br)cc1 | < 5 | – | < 5 | – | – | – | – | – | –
COc1ccc(/C=C/C(=O)c2ccc(OC)cc2)cc1 [4,4'-DIMETHOXYCHALCONE] | 23.6 | 75.98 | 1790 | – | – | – | – | – | –
COc1ccc(C(/C=C/c2ccc(Br)cc2)=N/O)cc1 | 13.9 | 52.93 | 737 | Dose-dependent effect | 22.71 | Dose-dependent effect | 32.25 | 40.63 | –
Cc1ccc(C(/C=C/c2ccc(Br)cc2)=N/O)cc1 | 11.6 | 2.94 | 34.2 | – | – | – | – | – | –
COc1ccc(/C=C/C(=N\O)c2ccc(OC)cc2)cc1 | 12.3 | 176.69 | 2170 | Dose-dependent effect | 25.83 | Dose-dependent effect | 34.05 | 96.46 | Active
COc1ccc(C(/C=C/c2cccs2)=N/O)cc1 | 8.49 | 1.25 | 10.6 | – | – | – | – | – | –
COc1ccc(C(/C=C/c2ccc(Cl)cc2Cl)=N/O)cc1 | 11.2 | 2.24 | 25 | – | – | – | – | – | –
Cc1ccc(C(/C=C/c2ccc(F)cc2)=N/O)cc1 | 11.2 | 1.17 | 13.2 | – | – | – | – | – | –
O/N=C(\C=C\c1ccc(F)cc1)c1ccc(Br)cc1 | 13.3 | 1.53 | 20.3 | – | – | – | – | – | –
COc1ccc(C(/C=C/c2ccccc2)=N/O)cc1 | 11.8 | 2.42 | 28.6 | – | – | – | – | – | –

Reference: ChEMBL document CHEMBL2016450, “Design, synthesis, and biological evaluation of chalcone oxime derivatives as potential immunosuppressive agents” (Bioorg Med Chem Lett, 2012)
